Values joined by “and” are separate entries in the source; they are usually repeats but may differ in a detail not shown here. Equal entries are not always repeated.
Experiments:
[1] = 3 + 3 dose‐escalation: dose‐limiting toxicity; assay type: in vivo, human; settings: patients with advanced cancer
[2] = tablet 300 mg vs capsule 400 mg; cited from earlier work
[3] = Olaparib pharmacokinetics in human plasma; assay type: in vivo; settings: Cycle 1 day 0, dose‐level 3 (MTD), olaparib 75 mg tablets, N=6, plasma
[4] = test system: PAR levels (balance of PARP and PARG activity) in peripheral blood mononuclear cells; assay: Radiation‐enhanced‐PAR pharmacodynamic assay; assay type: in vivo, human; settings: Day 8 vs before treatment, lowest dose‐level (25 mg olaparib BID), ex vivo 8 Gy
Outline: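 Venous blood (16 mL, mononuclear cell preparation citrate tubes) was drawn pre-dose Day 0 and Day 8 of cycle 1; olaparib BID from Day 0, carboplatin AUC 3 mg*min/mL IV Day 1 at this level. Three independent samples of 2 × 10⁶ PBMCs were irradiated ex vivo with 8 Gy on ice, then held 1 h on ice. PAR was quantified by HT-PARP in vivo pharmacodynamics Assay II (NCI protocol). Reduction = ([Day 0 − Day 8]/Day 0) × 100%.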

[5] = once per 21‐day cycle with olaparib capsules 400 mg BID Day 1 to 7; cited from earlier work
Carboplatin = assay type: in vivo, human; settings: Cycle 1 day 1, plasma ultrafiltrate, target AUC 4, N=21 (dose‐level 1‐4)
Outline: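 Platinum from carboplatin measured in plasma and plasma ultrafiltrate by ICPMS with iridium internal standard. Carboplatin was given as a 30-min IV infusion on Day 1, dosed by Calvert formula (Cockcroft-Gault GFR), alongside oral olaparib BID from Day 0. Blood (4 mL) was sampled 0.25, 0.5, 1, 2, 4, 6, 8, 10, 24 and 48 h post-infusion. AUC0-48 calculated.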

SMILES	Maximum tolerable dose (MTD), olaparib part ([1]; olaparib tablets continuously with carboplatin AUC 4 mg*min/mL d1/d22, two cycles)	AUC of the tablet formulation (300 mg) higher than the capsule formulation (400 mg) [2]	Olaparib AUC0-12 (mean) [3]	Relative reduction in PAR levels in PBMCs [4]	MTD, carboplatin part (target AUC) [5]	Maximum tolerable dose (MTD), carboplatin part (target AUC) ([1]; carboplatin d1/d22 with olaparib tablets 75 mg BID, two cycles)	Carboplatin AUC0-48 (mean) (Carboplatin)
O=C(c1cc(Cc2n[nH]c(=O)c3ccccc23)ccc1F)N1CCN(C(=O)C2CC2)CC1 [olaparib]	75 mg BID	13%	15500 ng·h/mL	97.5% ± 0.1%			
N.N.O=C([O-])C1(C(=O)[O-])CCC1.[Pt+2] [carboplatin]					5 mg·min/mL	4 mg·min/mL	5.10 mg·min/mL and 5.1 mg·min/mL and 5 mg·min/mL
